From ChEMBL document CHEMBL1649408, “Synthesis and in vitro antimycobacterial activity of 8-OCH(3) ciprofloxacin methylene and ethylene isatin derivatives” (Eur J Med Chem, 2011)
In brackets after ≈: the same amount, converted by molar mass.

Assays:
[1] = tested on: Mycobacterium tuberculosis; experiment: Antimycobacterial activity against multidrug-resistant Mycobacterium tuberculosis 09710 after 7 days by serial double dilution technique; assay type: functional; conditions: Mycobacterium tuberculosis, 09710, 168 h
How it was run: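 MDR strain (resistant to RIF, INH, EMB, SM), clinical isolate, tested by rapid direct susceptibility test. Compounds two-fold diluted in 2× Advanced Middlebrook 7H9 broth, final 256 to 1 µg/ml, mixed 1:1 with suspension containing 4 × 10^-3 mg cells. Incubated sealed at 37 °C in wet box; read at 3 days, redetermined at 7 days by high-magnification visual system. MIC = complete growth inhibition.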

[2] = tested on: Mycobacterium tuberculosis; experiment: Ratio of compound MIC to ciprofloxacin MIC for multidrug-resistant Mycobacterium tuberculosis 09710; assay type: functional

## NNC(=O)c1ccncc1 [ISONIAZID]
[1]
  MIC: 467 µM (≈ 64 µg/mL)

## CCO/N=C1\C(=O)N(CN2CCN(c3c(F)cc4c(=O)c(C(=O)O)cn(C5CC5)c4c3OC)CC2)c2ccccc21
[1]
  MIC: 28.4 µM (≈ 16 µg/mL)

## CO[C@H]1/C=C/O[C@@]2(C)Oc3c(C)c(O)c4c(O)c(c(/C=N/N5CCN(C)CC5)c(O)c4c3C2=O)NC(=O)/C(C)=C\C=C\[C@H](C)[C@H](O)[C@@H](C)[C@@H](O)[C@@H](C)[C@H](OC(C)=O)[C@@H]1C [RIFAMPIN]
[1]
  MIC: > 311 µM

## COc1c(N2CCN(CN3C(=O)/C(=N\O)c4ccccc43)CC2)c(F)cc2c(=O)c(C(=O)O)cn(C3CC3)c12
[1]
  MIC: 29.9 µM (≈ 16 µg/mL)

## CO/N=C1\C(=O)N(CN2CCN(c3c(F)cc4c(=O)c(C(=O)O)cn(C5CC5)c4c3OC)CC2)c2ccc(F)cc21
[1]
  MIC: 7.05 µM (≈ 4 µg/mL)
[2]
  Ratio: 3.5

## COc1c(N2CCN(CN3C(=O)C(=O)c4cc(F)ccc43)CC2)c(F)cc2c(=O)c(C(=O)O)cn(C3CC3)c12
[1]
  MIC: 14.9 µM (≈ 8.01 µg/mL)

## COc1c(N2CCNCC2)c(F)cc2c(=O)c(C(=O)O)cn(C3CC3)c12
[1]
  MIC: 11.1 µM (≈ 4 µg/mL)

## COc1c(N2CCN(CN3C(=O)/C(=N\NC(N)=O)c4ccccc43)CC2)c(F)cc2c(=O)c(C(=O)O)cn(C3CC3)c12
[1]
  MIC: 6.93 µM (≈ 4 µg/mL)
[2]
  Ratio: 3.5

## COc1c(N2CCN(CN3C(=O)C(=O)c4ccccc43)CC2)c(F)cc2c(=O)c(C(=O)O)cn(C3CC3)c12
[1]
  MIC: 30.8 µM (≈ 16 µg/mL)

## COc1c(N2CCN(CN3C(=O)/C(=N\O)c4cc(F)ccc43)CC2)c(F)cc2c(=O)c(C(=O)O)cn(C3CC3)c12
[1]
  MIC: 14.5 µM (≈ 8.01 µg/mL)

## COc1c(N2CCN(CN3C(=O)/C(=N\NC(N)=S)c4ccccc43)CC2)c(F)cc2c(=O)c(C(=O)O)cn(C3CC3)c12
[1]
  MIC: 6.75 µM (≈ 4.01 µg/mL)
[2]
  Ratio: 3.5

## CO/N=C1\C(=O)N(CN2CCN(c3c(F)cc4c(=O)c(C(=O)O)cn(C5CC5)c4c3OC)CC2)c2ccccc21
[1]
  MIC: 14.6 µM (≈ 8.01 µg/mL)

## O=C(O)c1cn(C2CC2)c2cc(N3CCNCC3)c(F)cc2c1=O [CIPROFLOXACIN]
[1]
  MIC: 24.2 µM (≈ 8.01 µg/mL)

## COc1c(N2CCN(CN3C(=O)/C(=N\NC(N)=O)c4cc(F)ccc43)CC2)c(F)cc2c(=O)c(C(=O)O)cn(C3CC3)c12
[1]
  MIC: 6.72 µM (≈ 4 µg/mL)
[2]
  Ratio: 3.5
